TRPC4 act: activators of mouse TRPC4 channel, primary screen, Fluo4 calcium, HEK293 TRPC4beta/mu-opioid cells; Short transient receptor potential channel 4 (Mus musculus), Q9QUQ5; Fluo4 calcium fluorescence; hits give high values; B-score at 10 µM; hit rate 0.49% among 310,000; AID 2237, 2010;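 active = B-score above 5 SD of library B-scores, and initial fluorescence ratio not above library mean plus 5 SD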;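 note: positive B-score marks a calcium rise read as TRPC4 activation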
Target sequence (Q9QUQ5 whole entry, looked up): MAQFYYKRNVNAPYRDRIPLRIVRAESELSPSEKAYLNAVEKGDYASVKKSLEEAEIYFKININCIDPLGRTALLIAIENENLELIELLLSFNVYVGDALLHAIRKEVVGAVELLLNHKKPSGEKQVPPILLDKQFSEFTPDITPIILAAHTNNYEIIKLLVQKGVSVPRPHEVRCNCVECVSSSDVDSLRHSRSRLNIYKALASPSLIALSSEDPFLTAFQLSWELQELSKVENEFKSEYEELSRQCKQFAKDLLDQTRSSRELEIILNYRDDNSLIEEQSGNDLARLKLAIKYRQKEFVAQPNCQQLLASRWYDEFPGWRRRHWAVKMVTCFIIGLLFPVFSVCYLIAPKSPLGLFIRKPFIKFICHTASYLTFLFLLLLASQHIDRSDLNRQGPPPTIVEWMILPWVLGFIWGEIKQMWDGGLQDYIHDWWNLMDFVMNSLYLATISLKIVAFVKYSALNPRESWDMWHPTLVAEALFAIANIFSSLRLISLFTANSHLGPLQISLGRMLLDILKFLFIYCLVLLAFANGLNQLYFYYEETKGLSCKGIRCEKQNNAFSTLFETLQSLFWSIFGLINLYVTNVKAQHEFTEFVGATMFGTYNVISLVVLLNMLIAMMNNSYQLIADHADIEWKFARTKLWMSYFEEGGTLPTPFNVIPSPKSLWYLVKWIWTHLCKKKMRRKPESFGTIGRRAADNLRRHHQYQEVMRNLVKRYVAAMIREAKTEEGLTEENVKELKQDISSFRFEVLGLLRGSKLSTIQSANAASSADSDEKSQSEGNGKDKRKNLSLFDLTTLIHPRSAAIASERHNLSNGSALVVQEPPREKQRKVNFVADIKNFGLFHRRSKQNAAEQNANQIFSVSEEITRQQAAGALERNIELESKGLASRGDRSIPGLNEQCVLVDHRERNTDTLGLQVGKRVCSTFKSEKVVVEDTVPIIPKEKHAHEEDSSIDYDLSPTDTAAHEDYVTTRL
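Technique: kinetic Fluo4 calcium fluorescence; Test system: TRPC4beta and mu-opioid receptor HEK293 stable cells; Measure: B-scored integrated calcium fluorescence ratio; Benchmarks: low control buffer alone, high control maximal DAMGO; Schedule: 45 min room-temperature Fluo4 loading, 110 s read.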
TRPC4 block: inhibitors of mouse TRPC4 channel, primary screen, Fluo4 calcium, HEK293 TRPC4beta/mu-opioid cells; DAMGO-evoked Fluo4 calcium flux; hits give low values; hit rate 0.39% among 300,000; B-score at 10 µM;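 active = B-score over 3 SD under the library average, no early fluorescence shift, positive overall ratio signal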
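Assay system: Stable TRPC4beta/mu-opioid receptor HEK293 cells | Reagent: DAMGO in two steps, submaximal then maximal | Compound dosing: Single concentration per test compound | Signal: Fluo4 Ca2+ flux fluorescence | Evaluation: Per-well B score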
TRPC4 potent: positive allosteric modulators of TRPC4, primary screen, cell-based, mouse TRPC4beta, HEK293 mu-opioid, Fluo-4 calcium; Short transient receptor potential channel 4 (Mus musculus), Q9QUQ5; DAMGO EC20, Fluo-4 Ca2+ flux; hits give high values; B-score at 10 µM; hit rate 0.42% among 310,000; AID 2227, 2009;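 active = B-score of calcium response area above 5 SD of library B-scores, with initial fluorescence ratio within 5 SD of library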
TRPC6 inhibitor: mouse TRPC6 channel inhibitors, primary screen, cell-based, HEK293, membrane potential dye; Short transient receptor potential channel 6 (Mus musculus), Q61143; ACh-evoked depolarization; hits give low values; B-score at 10 µM; hit rate 1.1% among 310,000;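 active = B-score under library mean minus 3 SD, initial fluorescence not abnormally high, positive integrated signal ratio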;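 note: B-score derived from integrated fluorescence ratio over the kinetic read; more negative B-score means stronger inhibition of depolarization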
TRPC6 activator: mouse TRPC6 channel activators, primary screen, cell-based, HEK293, membrane potential dye | Short transient receptor potential channel 6 (Mus musculus), Q61143 | HEK293-TRPC6 membrane potential dye fluorescence; hits give high values | hit rate 0.13% among 310,000 | B-score at 10 µM;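 active = B-score of the integrated fluorescence ratio above library mean plus 3 SD, and starting fluorescence ratio within library mean plus 5 SD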;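 note: higher score means more depolarization so channel activation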
TRPC4 sel inh 2: mouse TRPC4 off-target activity of TRPC6 inhibitors, second screen | hit rate 42% among 920 | shares compounds with TRPC6 inhibitor | inhibition, % at 10 µM | HEK293 TRPC4/MOR, membrane potential dye fluorescence; channel activated by saturating DAMGO dose;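 active = compounds whose fluorescence signal differed from control wells by over 3 SD, either direction, in both duplicate plates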
TRPC4 spec: mouse TRPC4 modulation by TRPC6 hits, confirmation, selectivity assay for TRPC6 inhibitor project, cell-based, HEK293 TRPC4/mu-opioid, membrane potential dye; shares compounds with TRPC6 inhibitor; membrane potential fluorescence; activity change, negative = inhibition, % at 10 µM; hit rate 61% among 920; AID 2777, 2010;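 active = rise or fall in signal beyond 3 SD of buffer-only wells in both replicate plates, either sign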;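 note: integrated kinetic ratio of fluorescence range over baseline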
HEK293 MPD ctr 2-1: nonspecific membrane potential effects, parental HEK293, confirmation, counter-screen for TRPC6 inhibitor project, cell-based, second counter screen; shares compounds with TRPC6 inhibitor; parental HEK293 membrane potential dye fluorescence; maximal acetylcholine challenge after compound addition; signal change vs control, % at 10 µM; hit rate 31% among 920;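 active = membrane potential signal moving either way by over 3 SD of the maximum-effect control, in both duplicate plates, meaning non-specific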
HEK293 MPD ctr-1: membrane potential modulation in parental HEK293, confirmation, counter-screen for TRPC6 inhibitor project, cell-based. shares compounds with TRPC6 inhibitor. parental HEK293 membrane potential dye fluorescence. membrane potential signal change, % at 10 µM. hit rate 60% among 920. AID 2780, 2010;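 active = membrane potential signal shifting up or down by more than 3 SD of buffer-only wells, on both duplicate plates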
HEK293 MPD ctr-2: parental HEK293 membrane potential modulation, confirmation, counter-screen for TRPC6 modulator project, cell-based | AID 488924, 2010 | shares compounds with TRPC6 inhibitor | membrane potential dye fluorescence | membrane potential signal change, % at 10 µM | hit rate 51% among 2,400;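 active = membrane potential signal moves up or down beyond 5 SD from buffer-only wells, on both duplicate plates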
HEK293 MPD ctr 2-2: second counter-screen for TRPC6 modulators: effect in parental HEK293 cells. shares compounds with TRPC6 inhibitor. membrane potential dye fluorescence; after compound, maximal acetylcholine stimulation. inhibition, % at 10 µM. hit rate 14% among 2,400;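 active = membrane potential signal drops by more than 5 SD from the mean control signal, in both duplicate plates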
TRPC4/MOR mod: TRPC4 modulation by TRPC6 hit compounds, confirmation, selectivity assay for TRPC6 modulator project, cell-based, HEK293 TRPC4/mu-opioid, membrane potential dye, mouse; shares compounds with TRPC6 inhibitor; membrane potential fluorescence; percent change from control (negative = decrease, positive = increase), % at 10 µM; hit rate 69% among 2,400;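 active = membrane potential signal moved up or down beyond 5 SD of buffer control wells, in both duplicate plates, actives on both sides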
TRPC4/MOR inh 2: second check of whether TRPC6 modulators also affect mouse TRPC4 | shares compounds with TRPC6 inhibitor | hit rate 55% among 2,400 | inhibition, % at 10 µM | HEK293 TRPC4/mu-opioid, membrane potential dye fluorescence; stimulated with maximal-effect DAMGO;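 active = drop in membrane potential signal beyond 5 SD of the control wells in both duplicate plates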;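 note: TRPC4 counter screen for TRPC6 hits run under conditions tuned for TRPC6 not TRPC4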
TRPC6 inh conf: mouse TRPC6 channel inhibitors, confirmation, HEK293 cells, membrane potential dye, duplicate | AID 488960, 2010 | ACh-evoked depolarization | inhibition, % at 10 µM | hit rate 43% among 3,300 | shares compounds with TRPC6 inhibitor;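 active = fluorescence ratio falls more than 5 SD below the full-stimulation control mean, in both duplicate runs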;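 note: integrated fluorescence ratio of peak minus minimum over baseline after agonist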
TRPC6 act confirm: mouse TRPC6 channel activators, confirmation, HEK293 cells, membrane potential dye, duplicate. activation, % at 10 µM. AID 488961, 2010. hit rate 11% among 2,800. HEK293-TRPC6 membrane potential dye fluorescence, FDSS. shares compounds with TRPC6 inhibitor;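 active = ratio signal rise beyond 5 SD above unstimulated control wells' mean, seen in both duplicate runs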
A number is an active result. Compounds with a hit are over-represented: about 2.3% of the library has one in this group of screens.

Screening C=CCOn1c(=O)c(-c2ccc(OCC)cc2)[n+]([O-])c2ccccc21 returned TRPC4 act inactive, TRPC4 block inactive, TRPC4 potent inactive, TRPC6 inhibitor inactive and TRPC6 activator inactive.
Screening Cc1cc(C)n(C(=O)CNC(=O)c2cccc(Br)c2)n1 returned TRPC4 act inactive, TRPC4 block inactive, TRPC4 potent inactive, TRPC6 inhibitor -5.8, TRPC6 activator inactive, HEK293 MPD ctr-2 inactive, HEK293 MPD ctr 2-2 inactive, TRPC4/MOR mod inactive, TRPC4/MOR inh 2 inactive, TRPC6 inh conf inactive and TRPC6 act confirm inactive.
CCN(CCNC(=O)C1CCN(Cc2nc(-c3cccc(Cl)c3)oc2C)CC1)c1ccccc1 was read as TRPC4 act inactive, TRPC4 block inactive, TRPC4 potent inactive, TRPC6 inhibitor inactive and TRPC6 activator inactive.
CCOC(=O)c1sc(=S)n(-c2ccc(OC)cc2)c1C was read as TRPC4 act inactive, TRPC4 block inactive, TRPC4 potent inactive, TRPC6 inhibitor -6.3, TRPC6 activator inactive, HEK293 MPD ctr-2 inactive, HEK293 MPD ctr 2-2 inactive, TRPC4/MOR mod 10%, TRPC4/MOR inh 2 inactive and TRPC6 inh conf 52%.
`Cc1ccc(C)c(CS(=O)(=O)c2cn(CC(=O)N3CCC(C)CC3)c3ccccc23)c1` gave TRPC4 act inactive, TRPC4 block inactive, TRPC4 potent inactive, TRPC6 inhibitor inactive and TRPC6 activator inactive.
Screening COc1ccc(NC(=O)c2ccc(N3CCOCC3)nc2)cc1 returned TRPC4 act inactive, TRPC4 block inactive, TRPC4 potent inactive, TRPC6 inhibitor inactive and TRPC6 activator inactive.

Source: PubChem
